Measured values reported in ChEMBL document CHEMBL1126762, “Synthesis and anaerobic activity of novel 1-carba-1-dethiacephalosporins” (J Med Chem, 1993).
Converted amounts (≈) assume the structure as drawn.

Assays:
[1] = tested on: Peptostreptococcus anaerobius; test: Antibacterial activity against anaerobic Peptostreptococcus anaerobius 1451; assay type: functional
Outline: (§1)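 MIC by agar dilution following the NCCLS M11-A2 (2nd ed.) procedure for antimicrobial testing of anaerobic bacteria.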

[2] = Antibacterial activity against anaerobic Fusobacterium symbiosum 1470; assay type: functional, fusobacterium symbosium; outline: as §1
[3] = tested on: Prevotella melaninogenica; test: Antibacterial activity against anaerobic Bacteroides melaninogenicus 2736; assay type: functional; outline: as §1
[4] = Antibacterial activity against anaerobic Eubacterium aerofaciens 1235; assay type: functional; conditions: Collinsella aerofaciens; outline: as §1
[5] = tested on: Phocaeicola vulgatus; test: Antibacterial activity against anaerobic Bacteroides vulgatus 1211; assay type: functional; outline: as §1
[6] = tested on: Fusobacterium necrophorum; test: Antibacterial activity against anaerobic Fusobacterium necrophorum 6054A; assay type: functional; outline: as §1
[7] = tested on: Klebsiella aerogenes; test: Antibacterial activity against aerobic Enterobacter aerogenes C32; assay type: functional
Outline: (§2)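 MIC by agar dilution following the NCCLS M7-A2 (2nd ed.) procedure for bacteria that grow aerobically.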

[8] = tested on: Klebsiella pneumoniae; test: Antibacterial activity against aerobic Klebsiella pneumoniae X26; assay type: functional; outline: as §2
[9] = tested on: Clostridium perfringens; test: Antibacterial activity against anaerobic Clostridium perfringens 81; assay type: functional
Outline: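 Agar dilution MIC following NCCLS document M11-A2 (Vol. 10, no. 15), the method for antimicrobial testing of anaerobic bacteria; value reported as minimum inhibitory concentration.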

[10] = tested on: Bacteroides fragilis; test: Antibacterial activity against anaerobic Bacteroides fragilis 111; assay type: functional; outline: as §1
[11] = tested on: Clostridium septicum; test: Antibacterial activity against anaerobic Clostridium septicum 1128; assay type: functional; outline: as §1
[12] = tested on: Eikenella corrodens; test: Antibacterial activity against anaerobic Bacteroides corrodens 1874; assay type: functional; outline: as §1
[13] = tested on: Cutibacterium acnes; test: Antibacterial activity against anaerobic Propionibacterium acnes 79; assay type: functional; outline: as §1
[14] = tested on: Escherichia coli; test: Antibacterial activity against aerobic Escherichia coli EC14; assay type: functional; outline: as §2
[15] = tested on: Anaerococcus prevotii; test: Antibacterial activity against anaerobic Peptococcus prevoti 1281; assay type: functional; outline: as §1
[16] = tested on: Prevotella melaninogenica; test: Antibacterial activity against anaerobic Bacteroides melaninogenicus 1856/28; assay type: functional; outline: as §1
[17] = tested on: Staphylococcus aureus; test: Antibacterial activity against aerobic Staphylococcus aureus X1.1 strain; assay type: functional; outline: as §2
[18] = tested on: Clostridioides difficile; test: Antibacterial activity against anaerobic Clostridium difficile 2994 strain; assay type: functional; outline: as §1
[19] = tested on: Pseudomonas aeruginosa; test: Antibacterial activity against aerobic Pseudomonas aeruginosa X239 strain; assay type: functional; outline: as §2
[20] = tested on: Bacteroides fragilis; test: Antibacterial activity against anaerobic Bacteroides fragilis 1877; assay type: functional; outline: as §1
[21] = tested on: Bacteroides thetaiotaomicron; test: Antibacterial activity against anaerobic Bacteroides thetaiotaomicron 1438; assay type: functional; outline: as §1
[22] = tested on: Bacteroides fragilis; test: Antibacterial activity against anaerobic Bacteroides fragilis 1936B; assay type: functional; outline: as §1
[23] = tested on: Staphylococcus epidermidis; test: Antibacterial activity against aerobic Staphylococcus epidermidis 222; assay type: functional; outline: as §2
[24] = tested on: Haemophilus influenzae; test: Antibacterial activity against aerobic Haemophilus influenzae RES 76; assay type: functional; outline: as §2
[25] = Antibacterial activity against anaerobic Peptococcus asaccharolyticus 1302; assay type: functional; conditions: Peptoniphilus asaccharolyticus; outline: as §1
[26] = tested on: Streptococcus pneumoniae; test: Antibacterial activity against aerobic Streptococcus pneumoniae PARK; assay type: functional; outline: as §2
[27] = Antibacterial activity against anaerobic Peptostreptococcus intermedius 1264; assay type: functional; outline: as §1
[28] = Area under plasma time curve determined in male rat; assay type: ADME, organism-based
Outline: (§3)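 Male Sprague-Dawley rats given 20 mg/kg i.v. in saline through an indwelling jugular vein cannula, which was also used for serial blood sampling over 6 h. Plasma drug measured by agar well diffusion bioassay with Micrococcus luteus ATCC9241 (detection limit 3.2 μg/mL plasma). AUC by Simpson's rule.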

[29] = Maximum concentration reached following intravenous administration in male rat; assay type: ADME, organism-based; parameters: route intravenous; conditions: in vivo; outline: as §3
[30] = tested on: Bacteroides fragilis; test: Antibacterial activity against anaerobic; assay type: functional; outline: as §1

SMILES	MIC [1] [µg/mL]	MIC [2] [µg/mL]	MIC [3] [µg/mL]	MIC [4] [µg/mL]	MIC [5] [µg/mL]	MIC [6] [µg/mL]	MIC [7] [µg/mL]	MIC [8] [µg/mL]	MIC [9] [µg/mL]	MIC [10] [µg/mL]	MIC [11] [µg/mL]	MIC [12] [µg/mL]	MIC [13] [µg/mL]	MIC [14] [µg/mL]	MIC [15] [µg/mL]	MIC [16] [µg/mL]	MIC [17] [µg/mL]	MIC [18] [µg/mL]	MIC [19] [µg/mL]	MIC [21] [µg/mL]	other results
CO/N=C(\C(=O)N[C@@H]1C(=O)N2C(C(=O)O)=C(Sc3ncc(C#N)s3)CC[C@H]12)c1csc(N)n1	0.5 (≈ 0.989 µM)	2 (≈ 3.96 µM)	32 (≈ 63.3 µM)	16 (≈ 31.6 µM)	16 (≈ 31.6 µM)	0.25 (≈ 0.494 µM)	0.5 (≈ 0.989 µM)	0.25 (≈ 0.494 µM)	0.25 (≈ 0.494 µM)	> 128	1 (≈ 1.98 µM)	> 128	0.03 (≈ 0.0593 µM)	0.5 (≈ 0.989 µM)	0.5 (≈ 0.989 µM)	0.25 (≈ 0.494 µM)	0.25 (≈ 0.494 µM)	0.06 (≈ 0.119 µM)	128 (≈ 253 µM)	4 (≈ 7.91 µM)	MIC [20]: 16 µg/mL (≈ 31.6 µM); MIC [22]: > 128 µg/mL; MIC [23]: 1 µg/mL (≈ 1.98 µM); MIC [24]: 0.125 µg/mL (≈ 0.247 µM); MIC [25]: 0.25 µg/mL (≈ 0.494 µM); MIC [26]: 0.008 µg/mL (≈ 0.0158 µM); MIC [27]: 0.03 µg/mL (≈ 0.0593 µM)
Nc1nc(/C(=N/OCCF)C(=O)N[C@@H]2C(=O)N3C(C(=O)O)=C(Sc4ncc([N+](=O)[O-])s4)CC[C@H]23)cs1	≤ 0.5	1 (≈ 1.79 µM)	1 (≈ 1.79 µM)	4 (≈ 7.17 µM)	1 (≈ 1.79 µM)	≤ 0.5	1 (≈ 1.79 µM)	0.008 (≈ 0.0143 µM)	1 (≈ 1.79 µM)	4 (≈ 7.17 µM)	1 (≈ 1.79 µM)	8 (≈ 14.3 µM)	≤ 0.5	0.5 (≈ 0.897 µM)	≤ 0.5	2 (≈ 3.59 µM)	0.125 (≈ 0.224 µM)	4 (≈ 7.17 µM)	> 128	≤ 0.5	AUC [28]: 11100 ng·h/mL; Cmax [29]: 54.2 µg/mL; MIC [20]: 1 µg/mL (≈ 1.79 µM); MIC [22]: 4 µg/mL (≈ 7.17 µM); MIC [23]: 1 µg/mL (≈ 1.79 µM); MIC [24]: 0.008 µg/mL (≈ 0.0143 µM); MIC [25]: ≤ 0.5 µg/mL; MIC [26]: 0.008 µg/mL (≈ 0.0143 µM); MIC [27]: ≤ 0.5 µg/mL
CO[C@@]1(NC(=O)C2SC(=C(C(N)=O)C(=O)O)S2)C(=O)N2C(C(=O)O)=C(CSc3nnnn3C)CS[C@@H]21 (stereo not given in full) [CEFOTETAN]	128 (≈ 222 µM)	128 (≈ 222 µM)	128 (≈ 222 µM)	4 (≈ 6.95 µM)	4 (≈ 6.95 µM)	> 128	8 (≈ 13.9 µM)	0.125 (≈ 0.217 µM)	1 (≈ 1.74 µM)	8 (≈ 13.9 µM)	4 (≈ 6.95 µM)	8 (≈ 13.9 µM)	1 (≈ 1.74 µM)	0.125 (≈ 0.217 µM)	8 (≈ 13.9 µM)	128 (≈ 222 µM)	8 (≈ 13.9 µM)	16 (≈ 27.8 µM)	> 128	1 (≈ 1.74 µM)	MIC [20]: 8 µg/mL (≈ 13.9 µM); MIC [22]: 8 µg/mL (≈ 13.9 µM); MIC [23]: 16 µg/mL (≈ 27.8 µM); MIC [24]: 1 µg/mL (≈ 1.74 µM); MIC [25]: 1 µg/mL (≈ 1.74 µM); MIC [26]: 4 µg/mL (≈ 6.95 µM); MIC [27]: 8 µg/mL (≈ 13.9 µM)
CO[C@@]1(NC(=O)Cc2cccs2)C(=O)N2C(C(=O)O)=C(COC(N)=O)CS[C@@H]21 [CEFOXITIN]	2 (≈ 4.68 µM)	8 (≈ 18.7 µM)	8 (≈ 18.7 µM)	8 (≈ 18.7 µM)	8 (≈ 18.7 µM)	≤ 0.5	> 128	1 (≈ 2.34 µM)	2 (≈ 4.68 µM)	8 (≈ 18.7 µM)	4 (≈ 9.36 µM)	4 (≈ 9.36 µM)	2 (≈ 4.68 µM)	2 (≈ 4.68 µM)	1 (≈ 2.34 µM)	4 (≈ 9.36 µM)	4 (≈ 9.36 µM)	32 (≈ 74.9 µM)	> 128	2 (≈ 4.68 µM)	MIC [30]: 4 µg/mL (≈ 9.36 µM); MIC [22]: 8 µg/mL (≈ 18.7 µM); MIC [23]: 4 µg/mL (≈ 9.36 µM); MIC [24]: 2 µg/mL (≈ 4.68 µM); MIC [25]: ≤ 0.5 µg/mL; MIC [26]: 0.5 µg/mL (≈ 1.17 µM); MIC [27]: 2 µg/mL (≈ 4.68 µM)
